The source made the active and inactive calls. The rule behind the calls is not given here.
Tested on: Mycobacterium tuberculosis
Test: Induction of membrane disruption in Mycobacterium bovis BCG ATCC 35734 harboring piniBAC-RFP assessed as increase in iniBAC cluster transactivation up to 100 uM after 24 hrs by RFP-based fluorescence assay
Type: functional, organism-based
Settings: BCG str. ATCC 35743
Procedure, shortened: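 Recombinant M. bovis carrying iniBAC promoter-driven RFP treated 24 h with 0.4–100 μM; promoter induction read as RFP fluorescence; isoniazid as positive control.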

Row | SMILES | Activity
1 | COc1cccc2ccn(CCCCC[P+](c3ccccc3)(c3ccccc3)c3ccccc3)c12.[I-] | inactive
2 | NNC(=O)c1ccncc1 | Active

— ChEMBL document CHEMBL4130564, “Indolylalkyltriphenylphosphonium Analogues Are Membrane-Depolarizing Mycobactericidal Agents” (ACS Med Chem Lett, 2017)
